These results are taken from ChEMBL document CHEMBL2010648, “Discovery of novel anti-inflammatory drug-like compounds by aligning in silico and in vivo screening: the nitroindazolinone chemotype” (Eur J Med Chem, 2011).

One data set is filed under the species Danio rerio. Nature of the data set: Antiinflammatory activity in transgenic zebrafish larvae harboring Fli-1 gene assessed as LPS-stimulated leukocyte migration to injury zone of tail transected larvae at 3 uM after 20 to 22 hrs by microscopy. It is filed as functional.
Settings: not given
Summed up: (§1)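 Transgenic fli-1:EGFP zebrafish were reared in E3 at 28 °C, with PTU added at 20 hpf. Compounds were dissolved in DMSO and diluted in Danieau's, with final DMSO ≤1%. Ten 4-dpf larvae per group were pretreated for 1 h, anaesthetised with tricaine and tail-transected. They were then incubated with compound plus LPS for 20–22 h, fixed in 4% PFA and stained with Leucognost. Leukocyte migration to the tail tip was scored microscopically as relative leukocyte migration. Run in triplicate.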
Take `O=c1[nH]n(Cc2ccccc2Cl)c2ccc([N+](=O)[O-])cc12`: the Ratio was found to be 0.78.

As for `O=c1[nH]n(Cc2cccc(Cn3[nH]c(=O)c4cc([N+](=O)[O-])ccc43)c2)c2ccc([N+](=O)[O-])cc12`, the Ratio is reported as 0.8.

Regarding `O=c1c2cccnc2n2n1Cc1ccccc1C2`, the Ratio is recorded as 0.89.

As to `O=c1[nH]n(Cc2ccccc2)c2ccc([N+](=O)[O-])cc12`, the Ratio was found to be 0.67.

Regarding `O=c1[nH]n(Cc2ccccc2-c2ccccc2Cn2[nH]c(=O)c3cc([N+](=O)[O-])ccc32)c2ccc([N+](=O)[O-])cc12`, the Ratio is recorded as 0.92.

As to `O=c1[nH]n(Cc2ccccc2OCc2ccccc2)c2ccc([N+](=O)[O-])cc12`, the Ratio came out at 0.76.

Take `O=c1[nH]n(Cc2ccccc2CCl)c2ccc([N+](=O)[O-])cc12`: the Ratio came out at 0.78.

Turning to `O=c1[nH]n(Cc2ccccc2F)c2ccc([N+](=O)[O-])cc12`, the Ratio is listed as 0.84.

In the case of `O=C1Nc2cc([N+](=O)[O-])ccc2N2Cc3ccccc3CC12` (stereo not given), the Ratio came to 0.71.

Regarding `COc1nn(Cc2ccccc2F)c2ccc([N+](=O)[O-])cc12`, the Ratio is 0.86.

As to `COc1nn(Cc2ccccc2-c2ccccc2Cn2nc(OC)c3cc([N+](=O)[O-])ccc32)c2ccc([N+](=O)[O-])cc12`, the Ratio was 0.87.

Take `COc1ccc(Cn2[nH]c(=O)c3cc([N+](=O)[O-])ccc32)cc1`: the Ratio is recorded as 0.87.

With `CCOCc1ccccc1CCN1CC(=O)Nc2cc([N+](=O)[O-])ccc21`, the Ratio is recorded as 0.62.

As to `O=C(NCc1cc([N+](=O)[O-])ccc1N1CCc2ccccc2C1)NCc1cc([N+](=O)[O-])ccc1N1CCc2ccccc2C1`, the Ratio is 0.82.

As for `CCCn1c2ccc([N+](=O)[O-])cc2c(=O)n1Cc1ccccc1`, the Ratio stood at 0.89.

The species named for another data set is Danio rerio. Nature of the data set: Antiinflammatory activity in transgenic zebrafish larvae harboring Fli-1 gene assessed as LPS-stimulated leukocyte migration to injury zone of tail transected larvae at 10 uM after 20 to 22 hrs by microscopy. It counts as functional.
Settings: not given
The method in brief: as §1
In the case of `O=c1[nH]n(Cc2ccccc2Cl)c2ccc([N+](=O)[O-])cc12`, the Ratio is 0.22.

Consider `O=c1[nH]n(Cc2cccc(Cn3[nH]c(=O)c4cc([N+](=O)[O-])ccc43)c2)c2ccc([N+](=O)[O-])cc12`, for which the Ratio is 0.64.

Consider `O=c1c2cccnc2n2n1Cc1ccccc1C2`, for which the Ratio turned out to be 0.8.

As for `O=c1[nH]n(Cc2ccccc2)c2ccc([N+](=O)[O-])cc12`, the Ratio turned out to be 0.46.

For `O=c1[nH]n(Cc2ccccc2-c2ccccc2Cn2[nH]c(=O)c3cc([N+](=O)[O-])ccc32)c2ccc([N+](=O)[O-])cc12`, the Ratio turned out to be 0.85.

Consider `O=c1[nH]n(Cc2ccccc2OCc2ccccc2)c2ccc([N+](=O)[O-])cc12`, for which the Ratio is 0.84.

Turning to `O=c1[nH]n(Cc2ccccc2CCl)c2ccc([N+](=O)[O-])cc12`, the Ratio is given as 0.33.

Regarding `O=c1[nH]n(Cc2ccccc2F)c2ccc([N+](=O)[O-])cc12`, the Ratio came to 0.3.

As for `O=C1Nc2cc([N+](=O)[O-])ccc2N2Cc3ccccc3CC12` (stereo not given), the Ratio was 0.77.

For the compound `COc1nn(Cc2ccccc2F)c2ccc([N+](=O)[O-])cc12`, the Ratio is given as 0.92.

For the compound `COc1nn(Cc2ccccc2-c2ccccc2Cn2nc(OC)c3cc([N+](=O)[O-])ccc32)c2ccc([N+](=O)[O-])cc12`, the Ratio turned out to be 0.69.

For `COc1ccc(Cn2[nH]c(=O)c3cc([N+](=O)[O-])ccc32)cc1`, the Ratio turned out to be 0.8.

For `CCOCc1ccccc1CCN1CC(=O)Nc2cc([N+](=O)[O-])ccc21`, the Ratio worked out at 0.48.

As for `O=C(NCc1cc([N+](=O)[O-])ccc1N1CCc2ccccc2C1)NCc1cc([N+](=O)[O-])ccc1N1CCc2ccccc2C1`, the Ratio was determined as 0.81.

As for `CCCn1c2ccc([N+](=O)[O-])cc2c(=O)n1Cc1ccccc1`, the Ratio was 0.86.

The species entered for a further data set is Danio rerio. Nature of the data set: Antiinflammatory activity in transgenic zebrafish larvae harboring Fli-1 gene assessed as LPS-stimulated leukocyte migration to injury zone of tail transected larvae at 1 uM after 20 to 22 hrs by microscopy. It counts as functional.
Settings: not given
Summed up:
as §1
For the compound `O=c1[nH]n(Cc2cccc(Cn3[nH]c(=O)c4cc([N+](=O)[O-])ccc43)c2)c2ccc([N+](=O)[O-])cc12`, the Ratio stood at 0.87.

`O=c1[nH]n(Cc2ccccc2)c2ccc([N+](=O)[O-])cc12`: the Ratio turned out to be 0.88.

Take `O=c1[nH]n(Cc2ccccc2-c2ccccc2Cn2[nH]c(=O)c3cc([N+](=O)[O-])ccc32)c2ccc([N+](=O)[O-])cc12`: the Ratio stood at 0.72.

As for `O=c1[nH]n(Cc2ccccc2OCc2ccccc2)c2ccc([N+](=O)[O-])cc12`, the Ratio is 0.94.

In the case of `O=c1[nH]n(Cc2ccccc2CCl)c2ccc([N+](=O)[O-])cc12`, the Ratio is on record as 0.83.

Take `O=c1[nH]n(Cc2ccccc2F)c2ccc([N+](=O)[O-])cc12`: the Ratio turned out to be 0.91.

With `O=C1Nc2cc([N+](=O)[O-])ccc2N2Cc3ccccc3CC12` (stereo not given), the Ratio was determined as 0.75.

As to `COc1nn(Cc2ccccc2-c2ccccc2Cn2nc(OC)c3cc([N+](=O)[O-])ccc32)c2ccc([N+](=O)[O-])cc12`, the Ratio stood at 0.84.

`COc1ccc(Cn2[nH]c(=O)c3cc([N+](=O)[O-])ccc32)cc1`: the Ratio came out at 0.87.

Turning to `CCOCc1ccccc1CCN1CC(=O)Nc2cc([N+](=O)[O-])ccc21`, the Ratio came to 0.59.

On to `O=C(NCc1cc([N+](=O)[O-])ccc1N1CCc2ccccc2C1)NCc1cc([N+](=O)[O-])ccc1N1CCc2ccccc2C1`, for which the Ratio is on record as 0.85.

For a further data set, the species on record is Danio rerio. Nature of the data set: Antiinflammatory activity in transgenic zebrafish larvae harboring Fli-1 gene assessed as LPS-stimulated leukocyte migration to injury zone of tail transected larvae at 30 uM after 20 to 22 hrs by microscopy. It is filed as functional.
Settings: not given
Summed up:
as §1
For `O=c1[nH]n(Cc2ccccc2Cl)c2ccc([N+](=O)[O-])cc12`, the Ratio was 0.26.

Turning to `O=c1c2cccnc2n2n1Cc1ccccc1C2`, the Ratio was determined as 0.52.

For `COc1nn(Cc2ccccc2F)c2ccc([N+](=O)[O-])cc12`, the Ratio was determined as 0.87.

For the compound `CCCn1c2ccc([N+](=O)[O-])cc2c(=O)n1Cc1ccccc1`, the Ratio was 0.16.

A further data set is filed under the species Danio rerio. Nature of the data set: Toxicity in transgenic zebrafish larvae harboring Fli-1 gene assessed as maximum tolerated dosage after 24 hrs. It counts as organism-based. The settings on record: in vivo. The method in brief: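 Fertilized eggs of the fli-1:EGFP line reared in E3 embryo medium at 28 °C, with PTU added at 20 hpf to block pigmentation. Compounds were dissolved in DMSO and diluted in Danieau's 0.3X, final DMSO ≤1%. Larvae at 4 dpf, 5 per well, were exposed for 24 h to 10, 30 and 100 (highest) concentrations and checked by light microscopy at 5 dpf. MTC is the highest concentration giving no death or toxicity signs.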
Turning to `O=c1[nH]n(Cc2ccccc2Cl)c2ccc([N+](=O)[O-])cc12`, the MTD turned out to be 30 µM.

On to `O=c1[nH]n(Cc2cccc(Cn3[nH]c(=O)c4cc([N+](=O)[O-])ccc43)c2)c2ccc([N+](=O)[O-])cc12`, for which the MTD was 10 µM.

For `O=c1c2cccnc2n2n1Cc1ccccc1C2`, the MTD came to 30 µM.

As for `O=c1[nH]n(Cc2ccccc2)c2ccc([N+](=O)[O-])cc12`, the MTD came to 10 µM.

In the case of `O=c1[nH]n(Cc2ccccc2-c2ccccc2Cn2[nH]c(=O)c3cc([N+](=O)[O-])ccc32)c2ccc([N+](=O)[O-])cc12`, the MTD was determined as 10 µM.

As for `O=c1[nH]n(Cc2ccccc2OCc2ccccc2)c2ccc([N+](=O)[O-])cc12`, the MTD is 10 µM.

As to `O=c1[nH]n(Cc2ccccc2CCl)c2ccc([N+](=O)[O-])cc12`, the MTD is 10 µM.

Consider `O=c1[nH]n(Cc2ccccc2F)c2ccc([N+](=O)[O-])cc12`, for which the MTD worked out at 10 µM.

As for `O=C1Nc2cc([N+](=O)[O-])ccc2N2Cc3ccccc3CC12` (stereo not given), the MTD stood at 10 µM.

Consider `COc1nn(Cc2ccccc2F)c2ccc([N+](=O)[O-])cc12`, for which the MTD worked out at 30 µM.

Consider `COc1nn(Cc2ccccc2-c2ccccc2Cn2nc(OC)c3cc([N+](=O)[O-])ccc32)c2ccc([N+](=O)[O-])cc12`, for which the MTD came to 10 µM.

As to `COc1ccc(Cn2[nH]c(=O)c3cc([N+](=O)[O-])ccc32)cc1`, the MTD came out at 10 µM.

In the case of `CCOCc1ccccc1CCN1CC(=O)Nc2cc([N+](=O)[O-])ccc21`, the MTD came to 10 µM.

`O=C(NCc1cc([N+](=O)[O-])ccc1N1CCc2ccccc2C1)NCc1cc([N+](=O)[O-])ccc1N1CCc2ccccc2C1`: the MTD came to 10 µM.

For `CCCn1c2ccc([N+](=O)[O-])cc2c(=O)n1Cc1ccccc1`, the MTD was 30 µM.
